Data: article PMC3667888 (Channels, 2013)
Numbering of substitutions follows the chain as printed.

Columns and labels:
[1] = molecular target: T1, wild-type Kv4.2/KChIP1b channels (Rattus norvegicus, UniProt Q63881); assay type: cell-based
T1 sequence (Q63881 1-630): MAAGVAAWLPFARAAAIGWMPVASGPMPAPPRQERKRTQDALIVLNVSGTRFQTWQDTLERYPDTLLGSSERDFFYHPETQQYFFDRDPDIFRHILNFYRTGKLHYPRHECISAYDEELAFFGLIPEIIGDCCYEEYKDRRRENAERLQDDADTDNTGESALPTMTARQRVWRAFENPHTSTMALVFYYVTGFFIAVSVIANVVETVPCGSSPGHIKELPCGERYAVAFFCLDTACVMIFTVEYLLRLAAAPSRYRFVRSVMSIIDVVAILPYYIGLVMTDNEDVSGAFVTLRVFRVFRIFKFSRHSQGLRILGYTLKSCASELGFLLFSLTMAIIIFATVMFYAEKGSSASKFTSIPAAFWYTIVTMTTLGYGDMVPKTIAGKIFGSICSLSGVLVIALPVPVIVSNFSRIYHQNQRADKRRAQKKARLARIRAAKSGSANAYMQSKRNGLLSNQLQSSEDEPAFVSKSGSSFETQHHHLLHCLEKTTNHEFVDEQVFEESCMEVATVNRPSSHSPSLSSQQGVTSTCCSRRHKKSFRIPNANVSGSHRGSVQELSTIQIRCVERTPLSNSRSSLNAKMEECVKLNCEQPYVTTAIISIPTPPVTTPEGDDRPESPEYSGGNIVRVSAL
Outline: (§1)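 Rat Kv4.2 (WT or QuikChange mutant) RNA co-injected equimolar with KChIP1b, 5–10 ng/oocyte, into Xenopus oocytes held 1–5 d at 17–19 °C. Two-electrode voltage clamp at room temperature in perfused Na/K methanesulfonate HEPES saline, pH 7.4–7.5, with P/−4 or P/−6 leak subtraction. Peak current at +40 mV (from −90 mV) after 10 min of 10 μM AA is expressed relative to pre-AA current. Mean ± SE, n = cells.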

[2] = molecular target: T2, Kv4.2 K318Q mutant channels (co-injected with KChIP1b) (Rattus norvegicus, UniProt Q63881, K318Q); test: Two-electrode voltage clamp, K318Q mutant Kv4.2/KChIP1b in Xenopus oocytes; assay type: cell-based
T2 sequence (Q63881 1-630 K318Q): T1 sequence (Q63881 1-630) with K318Q
Outline: as §1

[3] = molecular target: T3, Kv4.2 K318E mutant channels (co-injected with KChIP1b) (Rattus norvegicus, UniProt Q63881, K318E); test: Two-electrode voltage clamp, K318E mutant Kv4.2/KChIP1b in Xenopus oocytes; assay type: cell-based; conditions: 10 µM AA
T3 sequence (Q63881 1-630 K318E): T1 sequence (Q63881 1-630) with K318E
Outline: (§2)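 Xenopus oocytes co-expressing rat Kv4.2 (WT or mutant) with equimolar KChIP1b were recorded by two-electrode voltage clamp at room temperature. Peak conductance was calculated as G = I/(Vm − Vh), with Vh = −100 mV, and normalized to each cell's Gmax. It was plotted against step potential without and with 10 μM AA and fit to a first-order Boltzmann function to give V1/2 and slope.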

[4] = test system: Kv1.2/Kv2.1 chimeric channel; test: Two-electrode voltage clamp of Kv1.2/2.1 chimera K+ currents in Xenopus oocytes; assay type: cell-based; conditions: 10 µM AA
[5] = test system: group of mutant Kv4.2 channels (V261F, K318Q, V261F/K318Q); test: Two-electrode voltage clamp, grouped mutant Kv4.2 channels; assay type: cell-based, rat; conditions: 10 µM AA
Outline: as §2

[6] = read-out: inhibition of the peak K+ current

## CCCCC/C=C\C/C=C\C/C=C\C/C=C\CCCC(=O)O [AA, arachidonic acid]
[1]; 10 µM AA, WT
  V1/2 of conductance-voltage curve with AA: −13.4 mV
  rightward shift in V1/2 of the conductance-voltage relationship in the presence of AA: +7 mV
  slope factor (k) of Boltzmann fit with AA: 12.1
[1]; 10 µM AA, n = 3, same batch of oocytes as Kv1.2/2.1, +40 mV test potential
  decrease in Kv4.2 currents: 30.7 ± 1.8%
[1]; fitted Kd for AA inhibition of peak current, Hill equation, nH = 1, +40 mV, 1 to 300 µM AA, WT
  Kd: 21.1 µM
[1]; [6]
  inhibition at 10 µM: 30%
[2]; 10 µM AA, K318Q
  V1/2 of conductance-voltage curve with AA: −8.6 mV
  slope factor (k) of Boltzmann fit with AA: 11.3
[2]; [6]
  inhibition at 10 µM: 12%
[3]
  V1/2 of conductance-voltage curve with AA: −25.2 mV
  shift in V1/2 in the presence of AA: +5 mV
  slope factor (k) of Boltzmann fit with AA: 7.1
[3]; 10 min
  inhibition of peak K+ current by AA, effect of mutation: did not impair the inhibition of current by AA
[4]
  modulation of Kv1.2/2.1 K+ currents by AA: not modulated by AA
[4]; n = 8, +110 mV test potential
  increase in current: 1.1 ± 2.1%
[5]
  average shift in V1/2 in the presence of AA for the three mutant constructs: +5.7 mV
